How the values were obtained:
P388 [1] = assay: Antiproliferative activity against mouse P388 cells at 0.1 uM by MTT assay; type: functional
Outline: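 P388 cells in RPMI 1640 with 2 mM L-glutamine, 1.5 g/L NaHCO3, 4.5 g/L glucose, 1.0 mM pyruvate and 10% FBS, at 37 °C in 5% CO2. Plated 24 h before treatment, then 72 h exposure at a single concentration. MTT readout: 4 h MTT, DMF/SDS lysis, OD570 after 24 h. Value expressed as percent inhibition of proliferation.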

[2] = Lipophilicity, log K of the compound; type: physicochemical; settings: HPLC
Outline: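 Hydrophobicity determined by HPLC.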

P388 [3] = assay: Antiproliferative activity against mouse P388 cells by MTT assay; type: functional, cell-based
Outline: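 P388 cells in RPMI 1640 with 2 mM L-glutamine, 1.5 g/L NaHCO3, 4.5 g/L glucose, 1.0 mM pyruvate and 10% FBS, at 37 °C in 5% CO2. Plated 24 h before treatment, then exposed 72 h to varying concentrations. MTT 4 h at 37 °C, DMF/SDS lysis, OD570 after 24 h. IC50 from triplicates, 3–7 repeat experiments.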

SK-N-MC = assay: Antiproliferative activity against human SK-N-MC cells by MTT assay; type: functional, cell-based
Outline: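 SK-N-MC cells in MEM with 10% (v/v) FBS, 1.0 mM sodium pyruvate, 1% non-essential amino acids, L-glutamine, penicillin/streptomycin and fungizone. Plated 24 h before dosing and exposed 72 h to varying concentrations. MTT added for 4 h at 37 °C, then DMF/SDS lysis, with OD570 read after 24 h. IC50 from triplicate wells, experiments repeated 3–7 times.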

log K [2]	IC50 (P388 [3]) [µM]	IC50 (SK-N-MC) [µM]	SMILES	inhibition at 0.1 µM (P388 [1]) [%]
1.5395			Oc1cccc2ccc(/C=C/c3cccc(Cl)c3)nc12	15
	1.51		CCCC(=O)NC1=CC(=O)c2ccc(C)nc2C1=O	
0.2227	1.61	> 6.25	CC(=O)NC1=CC(=O)c2ccc(C)nc2C1=O	
	10.3		Cc1ccc2c(n1)C(=O)C(N)=CC2=O	
1.6043	116		O=C(O)c1ccc2nc(/C=C/c3ccc(Cl)cc3)ccc2c1	
1.3842	51.1		O=C(O)c1ccc2nc(/C=C/c3ccccc3O)ccc2c1	
1.2062	89.4		O=C(O)c1ccc(C(=O)O)c2nc(/C=C/c3ccccc3Br)ccc12	
1.2263	100		COc1cccc(/C=C/c2ccc3c(C(=O)O)cccc3n2)c1	
1.6315	110		O=C(O)c1ccc2nc(/C=C/c3cccc(Cl)c3)ccc2c1	
1.1811			COc1cccc(/C=C/c2ccc3c(C(=O)O)ccc(C(=O)O)c3n2)c1	25
1.4397	109		O=C(O)c1cccc2nc(/C=C/c3ccc(Br)cc3)ccc12	
	7.14		O=[N+]([O-])c1cc([N+](=O)[O-])c2ccc(/C=C/c3ccc(Cl)cc3)nc2c1O	
			COc1ccc(/C=C/c2ccc3c(NC(C)=O)cc(NC(C)=O)c(OC(C)=O)c3n2)c(OC)c1	20
	158		O=C(O)c1cc([N+](=O)[O-])c2ccc(/C=C/c3ccccc3Cl)nc2c1O	
	1.44		Cc1ccc2c(n1)C(=O)C(NC(=O)CCc1ccccc1)=CC2=O	
	2.39		Cc1ccc2c(n1)C(=O)C(NC(=O)/C=C/c1ccccc1)=CC2=O	
1.6787	13.6		O=C(O)c1cccc2ccc(/C=C/c3ccccc3O)nc12	
1.2107	110		O=C(O)c1ccc(C(=O)O)c2nc(/C=C/c3ccc(Cl)cc3)ccc12	
	1.43		CCC(=O)NC1=CC(=O)c2ccc(C)nc2C1=O	
1.2163	114		O=C(O)c1ccc(C(=O)O)c2nc(/C=C/c3cccc(Cl)c3)ccc12	
0.0907	6.1	4.26	COC1=CC(=O)c2ccc(C)nc2C1=O	
	79.1		COc1ccc(/C=C/c2ccc3c([N+](=O)[O-])cc([N+](=O)[O-])c(O)c3n2)cc1	
1.8165	15.3		O=C(O)c1cccc2ccc(/C=C/c3ccc(Cl)cc3)nc12	
1.255			O=C(O)c1cccc2nc(/C=C/c3ccccc3O)ccc12	30
1.3678			O=C(O)c1ccc2ccc(/C=C/c3ccccc3O)nc2c1	30
	6.58		CC(=O)Nc1cc(NC(C)=O)c2ccc(/C=C/c3ccccc3Br)nc2c1OC(C)=O	
	148		COc1ccc(/C=C/c2ccc3c([N+](=O)[O-])cc(C(=O)O)c(O)c3n2)cc1	
1.2047	114		O=C(O)c1ccc(C(=O)O)c2nc(/C=C/c3ccccc3Cl)ccc12	

SMILES	log K [2]	IC50 (P388 [3]) [µM]	IC50 (SK-N-MC) [µM]	inhibition at 0.1 µM (P388 [1]) [%]
O=[N+]([O-])c1cc([N+](=O)[O-])c2cccnc2c1O	0.7154	7.14	> 6.25	

Reference: ChEMBL document CHEMBL1140540, “Investigating the antiproliferative activity of quinoline-5,8-diones and styrylquinolinecarboxylic acids on tumor cell lines” (Bioorg Med Chem Lett, 2007)
